From ChEMBL document CHEMBL1165858, “Synthesis and biological evaluation of beta-chloro vinyl chalcones as inhibitors of TNF-alpha and IL-6 with antimicrobial activity” (Eur J Med Chem, 2010)
≈ marks a conversion by molar mass, not a printed value. Calls of active or inactive are those of the source. The rule behind the calls is not given here.

Assays:
THP-1 [1] = experiment: Antiinflammatory activity in human THP1 cells assessed as inhibition of LPS-induced IL-6 secretion at 10 uM treated 30 mins before LPS challenge measured after 24 hrs by ELISA relative to control; format: functional
How it was run: (§1)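 THP-1 cells were grown in RPMI 1640 with 10% FBS and penicillin/streptomycin, then differentiated with PMA. Compound or vehicle (0.5% DMSO) was added for 30 min at 37 °C, followed by LPS (E. coli 0127:B8, final 1 µg/mL). After 24 h at 37 °C in 5% CO2, TNF-α and IL-6 in the supernatants were quantified by ELISA. Values are the mean of n = 2.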

Bacillus subtilis [2] = experiment: Antibacterial activity against Bacillus subtilis NCIM 2546 at > 100 […] after 24 hrs by disc diffusion method; format: functional, organism-based
Aspergillus niger [3] = experiment: Antibacterial activity against Aspergillus niger NCIM 545 at > 100 […] after 72 hrs by disc diffusion method; format: functional, organism-based
Staphylococcus aureus = experiment: Antibacterial activity against Staphylococcus aureus NCIM 2120 after 24 hrs by disc diffusion method; format: functional; conditions: for MIC: Staphylococcus aureus, NCIM 2120, 24 h
How it was run: (§2)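 Paper disc diffusion (6.25 mm Whatman no.1 discs, dry-heat sterilized at 140 °C for 1 h) loaded with compounds at different concentrations in DMSO. Discs were placed in triplicate on nutrient agar seeded with fresh bacterial culture and incubated at 37 °C for 24 h, with solvent and growth controls. Zones of inhibition (mm) and MIC, the concentration completely inhibiting growth, were recorded.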

[4] = Cytotoxicity against […] at 10 uM; format: cell-based
THP-1 [5] = experiment: Antiinflammatory activity in human THP1 cells assessed as inhibition of LPS-induced TNFalpha secretion at 10 uM treated 30 mins before LPS challenge measured after 24 hrs by ELISA relative to control; format: functional; how it was run: as §1
Klebsiella pneumoniae = experiment: Antibacterial activity against Klebsiella pneumoniae NCIM 5082 after 24 hrs by disc diffusion method; format: functional; conditions: for MIC: Klebsiella pneumoniae, NCIM 5082, 24 h; how it was run: as §2
Candida albicans [6] = experiment: Antibacterial activity against Candida albicans NCIM 3100 at > 100 […] after 72 hrs by disc diffusion method; format: functional, organism-based
Penicillium chrysogenum = experiment: Antibacterial activity against Penicillium chrysogenum NCIM 707 after 72 hrs by disc diffusion method; format: functional; conditions: for MIC: Penicillium chrysogenum, NCIM 707, 72 h
How it was run: (§3)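 Agar disc diffusion against fungi. Fungi were maintained on potato dextrose agar at (25 ± 2) °C for five days before use. Compounds were dissolved in DMSO (10 mg/mL initial solutions) and loaded on discs placed on freshly seeded plates alongside a solvent control disc. Plates were held at 4 °C for 24 h for diffusion, then incubated at 37 ± 5 °C for 72 h. Zones of inhibition (mm) and MICs were recorded.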

Trichoderma viride = experiment: Antibacterial activity against Trichoderma viride TT after 72 hrs by disc diffusion method; format: functional; conditions: for MIC: Trichoderma viride, TT, 72 h; how it was run: as §3
Proteus vulgaris [7] = experiment: Antibacterial activity against Proteus vulgaris NCIM 2813 at > 100 […] after 24 hrs by disc diffusion method; format: functional, organism-based
Aspergillus fumigatus = experiment: Antibacterial activity against Aspergillus fumigatus NCIM 902 after 72 hrs by disc diffusion method; format: functional; conditions: for MIC: Aspergillus fumigatus, NCIM 902, 72 h; how it was run: as §3
Escherichia coli [8] = experiment: Antibacterial activity against Escherichia coli NCIM 2065 at > 100 […] after 24 hrs by disc diffusion method; format: functional, organism-based
Bacillus subtilis [9] = experiment: Antibacterial activity against Bacillus subtilis NCIM 2546 after 24 hrs by disc diffusion method; format: functional; conditions: for MIC: Bacillus subtilis, NCIM 2546, 24 h; how it was run: as §2
Proteus vulgaris [10] = experiment: Antibacterial activity against Proteus vulgaris NCIM 2813 after 24 hrs by disc diffusion method; format: functional; conditions: for MIC: Proteus vulgaris, NCIM 2813, 24 h; how it was run: as §2
Escherichia coli [11] = experiment: Antibacterial activity against Escherichia coli NCIM 2065 after 24 hrs by disc diffusion method; format: functional; conditions: for MIC: Escherichia coli, NCIM 2065, 24 h; how it was run: as §2
Aspergillus niger [12] = experiment: Antibacterial activity against Aspergillus niger NCIM 545 after 72 hrs by disc diffusion method; format: functional; conditions: for MIC: Aspergillus niger, NCIM 545, 72 h; how it was run: as §3
Candida albicans [13] = experiment: Antibacterial activity against Candida albicans NCIM 3100 after 72 hrs by disc diffusion method; format: functional; conditions: for MIC: Candida albicans, NCIM 3100, 72 h; how it was run: as §3

Molecule	inhibition at 10 µM (THP-1 [1]) [%]	inhibition zone (IZ) (Staphylococcus aureus) [mm]	MIC (Staphylococcus aureus) [µg/mL]	Activity [4]	inhibition at 10 µM (THP-1 [5]) [%]	inhibition zone (IZ) (Klebsiella pneumoniae) [mm]	inhibition zone (IZ) (Penicillium chrysogenum) [mm]	MIC (Penicillium chrysogenum) [µg/mL]	inhibition zone (IZ) (Trichoderma viride) [mm]	inhibition zone (IZ) (Aspergillus fumigatus) [mm]	inhibition zone (IZ) (Bacillus subtilis [9]) [mm]	MIC (Bacillus subtilis [9]) [µg/mL]	MIC (Klebsiella pneumoniae) [µg/mL]	inhibition zone (IZ) (Proteus vulgaris [10]) [mm]	inhibition zone (IZ) (Escherichia coli [11]) [mm]	MIC (Escherichia coli [11]) [µg/mL]	MIC (Trichoderma viride) [µg/mL]	inhibition zone (IZ) (Aspergillus niger [12]) [mm]	MIC (Aspergillus niger [12]) [µg/mL]	MIC (Aspergillus fumigatus) [µg/mL]	also measured
COc1ccc(/C(Cl)=C/C=C/C(=O)c2c(O)cc(OC)cc2OC)c(OC)c1	33	14	50 (≈ 124 µM)	Non-toxic	0	13	14	50 (≈ 124 µM)	10	10	–	–	–	–	–	–	–	–	–	–	MIC (Bacillus subtilis [2]): inactive; MIC (Aspergillus niger [3]): inactive; MIC (Candida albicans [6]): inactive; MIC (Proteus vulgaris [7]): inactive; MIC (Escherichia coli [8]): inactive
COc1cc(O)c(C(=O)/C=C/C=C(\Cl)c2ccc(Br)cc2)c(OC)c1	58	14	50 (≈ 118 µM)	Non-toxic	8	20	18	25 (≈ 59 µM)	18	20	18	25 (≈ 59 µM)	25 (≈ 59 µM)	12	15	50 (≈ 118 µM)	25 (≈ 59 µM)	14	50 (≈ 118 µM)	25 (≈ 59 µM)	inhibition zone (IZ) (Candida albicans [13]): 14 mm; MIC (Candida albicans [13]): 25 µg/mL (≈ 59 µM)
GENTAMICIN [listing 1 of 2 here]	–	–	–	–	–	22	–	–	–	–	24	–	–	18	–	–	–	–	–	–	–
COc1cc(O)c(C(=O)/C=C/C=C(\Cl)c2ccccc2Cl)c(OC)c1	43	16	50 (≈ 132 µM)	Non-toxic	17	18	16	50 (≈ 132 µM)	14	14	16	50 (≈ 132 µM)	25 (≈ 65.9 µM)	20	14	50 (≈ 132 µM)	50 (≈ 132 µM)	16	50 (≈ 132 µM)	50 (≈ 132 µM)	MIC (Proteus vulgaris [10]): 25 µg/mL (≈ 65.9 µM); MIC (Candida albicans [6]): inactive
CC1(C)S[C@@H]2[C@H](NC(=O)Cc3ccccc3)C(=O)N2[C@H]1C(=O)O [PENICILLIN G]	–	20	25 (≈ 74.8 µM)	Non-toxic	–	21	–	–	–	–	22	25 (≈ 74.8 µM)	25 (≈ 74.8 µM)	22	18	25 (≈ 74.8 µM)	–	–	–	–	MIC (Proteus vulgaris [10]): 25 µg/mL (≈ 74.8 µM)
OC(Cn1cncn1)(Cn1cncn1)c1ccc(F)cc1F [FLUCONAZOLE]	–	–	–	–	–	–	22	25 (≈ 81.6 µM)	22	20	–	–	–	–	–	–	25 (≈ 81.6 µM)	20	25 (≈ 81.6 µM)	25 (≈ 81.6 µM)	inhibition zone (IZ) (Candida albicans [13]): 18 mm; MIC (Candida albicans [13]): 25 µg/mL (≈ 81.6 µM)
GENTAMICIN [listing 2 of 2 here]	–	–	–	Non-toxic	–	–	–	–	–	–	–	–	–	–	–	–	–	–	–	–	–
